Laboratory results published in ChEMBL document CHEMBL6127097, “Structure-Guided Discovery of cis-Hexahydro-pyrido-oxazinones as Reversible, Drug-like Monoacylglycerol Lipase Inhibitors” (J Med Chem, 2024).
≈ marks a conversion by molar mass, not a printed value. Calls of active or inactive are those of the source. The rule behind the calls is not given here.

What was measured:
[1] = Aqueous solubility of compound in phosphate buffer at pH 6.5 by HPLC or MS/MS analysis; assay type: physicochemical; conditions: buffer
Procedure, shortened: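 Lyophilization solubility assay (LYSA) starting from a 10 mM DMSO stock. DMSO was removed by centrifugal vacuum evaporation, then 0.05 M phosphate buffer pH 6.5 was added and samples sonicated. Filtrates were analysed by MS/MS and/or HPLC against a 4- to 7-point calibration curve.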

[2] = Effective permeability of compound at pH 7.4 at 20 uM incubated for 18 hrs by LCMS analysis; assay type: ADME; conditions: not told, read-out: Peff
Procedure, shortened: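 PAMPA passive permeability. Donor holds 20 µM sample in 50 mM phosphate-buffered saline pH 7.4, at most 5% DMSO, in triplicate. The lipid/oil/lipid trilayer-impregnated hydrophobic filter sandwich is left unshaken 18 h at 21 °C. Reference, donor and acceptor solutions are analysed by LCMS to give P_eff.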

[3] = Chemical stability at pH 1 incubated for 2 hrs; assay type: physicochemical; conditions: buffer, pH 1, 2 h
Procedure, shortened: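 Compound was held in aqueous buffer at the stated pH for 2 h at 37 °C.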

Monoglyceride lipase [4] = target: T1, Monoglyceride lipase (Homo sapiens, UniProt Q99685); test: Binding affinity to human MAGL assessed as equilibrium dissociation constant by SPR analysis
T1 sequence (Q99685 whole entry): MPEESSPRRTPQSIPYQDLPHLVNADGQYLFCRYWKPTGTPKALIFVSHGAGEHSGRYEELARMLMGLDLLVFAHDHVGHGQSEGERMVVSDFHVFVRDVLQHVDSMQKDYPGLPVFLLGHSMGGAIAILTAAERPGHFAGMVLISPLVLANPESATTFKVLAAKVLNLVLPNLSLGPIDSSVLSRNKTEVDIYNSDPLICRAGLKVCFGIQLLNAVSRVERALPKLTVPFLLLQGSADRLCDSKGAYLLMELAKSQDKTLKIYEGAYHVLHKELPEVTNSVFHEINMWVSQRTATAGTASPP
Procedure, shortened: (§1)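 Human or rat MAGL was immobilized by amine coupling without ethanolamine quenching. Runs were done at 18 °C in 10 mM HEPES, 150 mM NaCl, 0.05% P20, 50 µM EDTA, pH 7.4, with 1% DMSO. Single-cycle kinetics used five concentrations, top 1 µM in 2-fold steps, at 30 µL/min, giving kon, koff and Kd.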

[5] = Cmax in Wistar rat at 5 mg/kg, po measured upto 24 hrs by LC-MS/MS analysis; assay type: ADME, organism-based; conditions: in vivo
Procedure, shortened: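 Male Wistar rats (N = 3 per group) received a single dose. The i.v. dose was 1 mg/kg in NMP/0.9% NaCl 30:70. The p.o. dose was 5 mg/kg in NMP/HPMC/diisooctyl sulfosuccinate 10:90. Blood was taken into K2EDTA from 0.083 (i.v.) or 0.25 h to 24 h. Plasma was assayed by LC-MS/MS and analysed non-compartmentally.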

[6] = Drug concentration in mouse CSF at 10 mg/kg, ip measured after 4 hrs; assay type: ADME, organism-based, Cerebrospinal fluid; conditions: read-out: Ct
[7] = Average drug concentration in mouse plasma at 30 mg/kg, ip measured after 24 hrs; assay type: ADME, organism-based; conditions: in vivo
Procedure, shortened: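 In a time course, mice were injected i.p. with 30 mg/kg in NaCl/DMSO/Tween 80 (80/10/10). Average plasma levels were determined at the stated time points over 24 h.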

[8] = Drug concentration in mouse CSF at 30 mg/kg, ip measured after 2 hrs; assay type: ADME, organism-based, Cerebrospinal fluid; conditions: read-out: Ct
[9] = Drug concentration in mouse CSF at 30 mg/kg, ip measured after 24 hrs; assay type: ADME, organism-based, Cerebrospinal fluid; conditions: read-out: Ct
Monoglyceride lipase [10] = target: T1, Monoglyceride lipase; test: Inhibition of human MAGL using native substrate by Rapidfire MS assay
[11] = target: T2, Monoglyceride lipase (Homo sapiens) (UniProt Q99685); test: Binding affinity to human MAGL assessed as association rate constant by SPR analysis; procedure, shortened: as §1
T2 sequence (whole entry): T1 sequence (Q99685 whole entry)

[12] = target: T3, Lysophosphatidylserine lipase ABHD12 (Mus musculus) (UniProt Q99LR1); test: Inhibition of ABHD12 in mouse brain lysates at 10 uM by ABPP assay; assay type: subcellular
T3 sequence (whole entry): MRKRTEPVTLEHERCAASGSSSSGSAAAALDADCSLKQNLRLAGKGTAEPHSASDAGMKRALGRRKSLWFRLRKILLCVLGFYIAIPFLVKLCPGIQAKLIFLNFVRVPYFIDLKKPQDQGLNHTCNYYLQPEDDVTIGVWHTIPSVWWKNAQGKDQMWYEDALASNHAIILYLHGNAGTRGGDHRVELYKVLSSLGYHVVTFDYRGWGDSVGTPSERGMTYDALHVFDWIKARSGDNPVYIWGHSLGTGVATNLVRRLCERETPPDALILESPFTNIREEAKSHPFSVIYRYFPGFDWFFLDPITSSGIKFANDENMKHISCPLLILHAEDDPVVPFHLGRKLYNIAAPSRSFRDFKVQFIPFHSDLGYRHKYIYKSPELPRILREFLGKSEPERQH
Procedure, shortened: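 Gel-based activity-based protein profiling of hydrolases, with the inhibitor at 10 µM.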

Mus musculus [13] = test: Downregulation of brain AA level in ip dosed mouse measured after 4 hrs; assay type: functional, organism-based; conditions: dose 3-30 mg/kg
Procedure, shortened: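 Mice received 3, 10 or 30 mg/kg i.p. in NaCl/DMSO/Tween 80 (80/10/10) and were sacrificed after 4 h. Arachidonic acid in brain extracts was measured by LC/MS.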

[14] = target: T4, Monoglyceride lipase (Mus musculus) (UniProt O35678); test: In vivo receptor occupancy at MAGL receptor in mouse at 30 mg/kg, ip measured after 4 hrs; assay type: functional, organism-based
T4 sequence (whole entry): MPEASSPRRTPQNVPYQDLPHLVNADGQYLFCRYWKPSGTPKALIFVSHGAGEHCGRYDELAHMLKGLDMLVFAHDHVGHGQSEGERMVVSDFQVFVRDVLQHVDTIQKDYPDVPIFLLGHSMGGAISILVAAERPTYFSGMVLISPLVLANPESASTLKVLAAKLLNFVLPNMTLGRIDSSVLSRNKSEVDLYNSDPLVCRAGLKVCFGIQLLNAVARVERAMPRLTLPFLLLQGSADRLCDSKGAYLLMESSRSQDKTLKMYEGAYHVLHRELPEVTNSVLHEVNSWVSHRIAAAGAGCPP

[15] = target: T4, Monoglyceride lipase (Mus musculus); test: In vivo receptor occupancy at MAGL receptor in mouse at 3 mg/kg, ip measured after 4 hrs; assay type: functional, organism-based
Mus musculus [16] = test: Upregulation of brain 2-AG level in mouse at 30 mg/kg, ip measured after 2 hrs; assay type: functional, organism-based
Procedure, shortened: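 Mice dosed i.p. in NaCl/DMSO/TW80 (80/10/10): 3, 10 or 30 mg/kg with sacrifice at 4 h, or 30 mg/kg over a 24 h time course. Brain extract 2-AG and AA were measured by LC/MS.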

Mus musculus [17] = test: Antiinflammatory activity in LPS-induced CD-1 mouse neuroinflammation model assessed as decrease in peripheral tissue IL-1beta mRNA expression at 30 mg/kg, ip measured after 6 hrs by qRT-PCR analysis; assay type: functional, organism-based
Procedure, shortened: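 CD-1 mice were dosed with NaCl + vehicle, LPS (5 mg/kg) + vehicle, or LPS + inhibitor at 30 mg/kg i.p. (vehicle NaCl/DMSO/Tween 80, 80/10/10). They were sacrificed 6 h post-compound. LCN2 and IL1b mRNA in peripheral tissue were measured by droplet digital qRT-PCR.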

SMILES	solubility [1] [µg/mL]	Papp at 18 h, 20 µM [2] [×10⁻⁶ cm/s]	Stability [3]	Kd (Monoglyceride lipase [4]) [nM]	Cmax [5] [ng/mL]	concentration at 4 h [6] [nM]	Cave [7] [nM]	concentration at 2 h [8] [nM]	concentration at 24 h [9] [nM]	IC50 (Monoglyceride lipase [10]; read-out: IC50) [nM]	IC50 (Monoglyceride lipase [10]; read-out: pIC50 (converted)) [nM]	K [11]	inhibition [12]	Activity (Mus musculus [13])	Activity [14] [%]	Activity [15] [%]	Activity (Mus musculus [16])	Activity (Mus musculus [17])
O=C1CO[C@H]2CCN(C(=O)N3CCC(Cc4ccc(C(F)(F)F)cc4)CC3)C[C@H]2N1 [listing 1 of 2 here]	231 (≈ 543 µM)	12.8	Stable	45	1290	123	100	689	2	32	28.2							
O=C1CO[C@H]2CCN(C(=O)N3CCC(Cc4ccc(C(F)(F)F)cc4)CC3)C[C@H]2N1 [listing 2 of 2 here]												2.5 10^5/M/s	inactive	Dose-Dependent Effect	93	49	Active	inactive
